Only some compounds are listed: those with a hit (about 4% of all), similar ones and a draw of the others.
Yeast growth inh – yeast BB579 growth reduction in restrictive medium; S. cerevisiae BB579 growth, OD615, 48 h; inhibition, % at 10 µM; hit rate 0.51% among 140,000; AID 804;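 active = inhibition above a set limit, 3 SD over the mean compound inhibition, cut at about 44% in these data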
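System: Saccharomyces cerevisiae DeaD strain BB579, replicative lifespan model yeast. Buffer or medium: restrictive glucose-based CSMM-D medium. Doses: one dose, 10 µM compound with 0.25% DMSO. Timing: 4 h preincubation and 48 h exposure at 30 °C. Detection: turbidity as optical density at 615 nm. Benchmarks: amphotericin B 10 µg/mL, positive.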
Mdm2 ligase inh – inhibitors of human Mdm2 E3 ubiquitin ligase. Q00987. cell-based MDM2 ubiquitination luciferase reporter, 2 h; 0 = plate control, 100 = twice control, blank-subtracted. signal enhancement, % at 5 µM. hit rate 0.11% among 210,000. AID 1230;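 active = signal enhancement of 30% or more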;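 note: luminescence tracks abundance of the self-degrading MDM2-luciferase fusion protein; higher signal means inhibition of MDM2 E3 ligase activity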
Target sequence (Q00987 whole entry, looked up, the tested form may be a part): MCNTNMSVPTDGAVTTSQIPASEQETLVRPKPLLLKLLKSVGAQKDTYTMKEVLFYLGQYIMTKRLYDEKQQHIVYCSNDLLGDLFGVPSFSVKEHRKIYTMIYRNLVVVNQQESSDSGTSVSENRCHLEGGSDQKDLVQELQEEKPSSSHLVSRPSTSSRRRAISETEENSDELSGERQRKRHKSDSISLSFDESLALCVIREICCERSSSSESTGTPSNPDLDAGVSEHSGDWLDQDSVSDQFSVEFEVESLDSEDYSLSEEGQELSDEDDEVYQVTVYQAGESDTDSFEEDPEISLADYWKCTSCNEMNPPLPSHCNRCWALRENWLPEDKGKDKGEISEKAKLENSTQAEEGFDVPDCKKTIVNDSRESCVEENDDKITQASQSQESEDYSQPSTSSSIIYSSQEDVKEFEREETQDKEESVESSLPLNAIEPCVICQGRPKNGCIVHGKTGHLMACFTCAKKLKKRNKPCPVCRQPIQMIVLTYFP
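System: stable MDM2–luciferase fusion reporter cells / Input: 2000 cells seeded into each well / Schedule: 4 h settle plus 2 h compound, 37 °C / Compound: single-point 5 µM / Buffer or medium: cells held in DMEM / Benchmarks: control and blank well means / Evaluation: percent signal gain over controls, blank-subtracted / Measured by: luciferase luminescence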
Yeast life ext – yeast lifespan extension; S. cerevisiae growth with nicotinamide, OD615; deaD strain in restrictive glucose medium; inhibition of the nicotinamide effect, % at 10 µM; hit rate 0.68% among 130,000;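 active = inhibition above a set limit, placed 3 SD over the median of all compounds, cut at about 26% in these data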;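 note: 0% = nicotinamide-treated wells and 100% = cells grown without nicotinamide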
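Assay system: engineered S. cerevisiae DeaD replicative-lifespan strain, galactose-grown log-phase cells; medium: restrictive CSMM-D dextrose medium; also added: nicotinamide, 1.5 mM, co-present with compound; schedule: 48 h compound exposure at 30 °C, humidified; detection: absorbance at 615 nm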
RAM network inh – yeast RAM network inhibition. inhibition, % at 50 µM. S. cerevisiae dse1pr::URA3 reporter, 5-FOA growth OD615, 2 d; analog-sensitive cbk1-as2 kinase mutant strain. hit rate 1.8% among 190,000;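 active = inhibition above a set limit, 3 SD over mean compound inhibition, cut at about 8.4% in these data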;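 note: 0% = DMSO-only wells with no growth and 100% = 10 µM 1-NA-PP1 full growth; inhibition rescues growth on 5-FOA so higher OD means more RAM inhibition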
Measles CPE – protection of cells from measles virus | protection (pct of control), % at 4 µM | Measles virus-infected cells, CPE protection, absorbance | hit rate 1.5% among 140,000; in the data active = protection mostly above about 24%, no sharp cut-off; inactive = mostly below about 26%
Insulin prom inh – TRM-6 insulin promoter activity inhibition; TRM-6 cells, insulin promoter-eGFP reporter, imaging; reporter expression induced with tamoxifen; inhibition, % at 2 µM; hit rate 0.9% among 130,000; AID 1273;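 active = inhibition above the mean plus 3 SD, with well images judged a real hit on visual review, cut at about 60% in these data, passing the limit was not always enough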
An asterisk follows results filed as active; nt = not tested or not shown.

SMILES	Yeast growth inh	Mdm2 ligase inh	Yeast life ext	RAM network inh	Measles CPE	Insulin prom inh
CCOC(=O)CCc1c(C)nc(SCC(=O)O)c(C#N)c1C	-47	0	0	1	32*	nt
c1ccc2nc(-c3nc4ccccc4o3)ccc2c1	8	-8	-20	1	12	nt
Cc1ccc(Cn2ccc(NC(=O)c3noc4c3CCCC4)n2)cc1	-37	-10	-9	5	11	nt
O=C(Cc1cccs1)NNC(=S)NC(=O)c1ccc(F)c(F)c1	-19	-11	1	-1	2	nt
Cn1c(NCc2ccccc2)nc2c1c(=O)n(Cc1ccc(Br)cc1)c(=O)n2C	3	-7	-4	4	13	nt
COc1cccc(NC(=O)COC(=O)CCS(=O)(=O)c2ccc(C)cc2)c1	nt	25	nt	2	nt	-11
Cc1ccc(NC(=O)CSc2ncc3ccccn23)cc1C	nt	-6	nt	1	nt	0
CC1CCC2C(=O)N(c3cccc(OS(=O)(=O)c4ccccc4)c3)C(=O)C2C1 (stereo not given)	-7	6	0	9.4*	27	nt
CCOc1ccc(C(=O)OCC(=O)Nc2ccc(SC(F)F)cc2)cc1OCC	-56	2	8	4	8	-14
C=CCn1ncc(OC)c(Cl)c1=O	-57	-8	-6	0	89*	54
O=S(=O)(/N=C/c1c(O)ccc2ccccc12)c1cccs1	-20	1	30*	-1	9	31
COC(=O)Cn1c2ccc(Cl)cc2c2nc(C)sc21	nt	-12	nt	nt	nt	nt
Cc1cc2sc3ccccc3c(=O)c2c(C)c1O	nt	2	nt	1	nt	nt
Cc1nn(-c2cccc(C(F)(F)F)c2)c(Cl)c1/C=N/Nc1cccc(C(=O)O)c1	94*	-2	-10	3	6	15
Cc1c(C(=O)NCCSCc2ccc(Cl)cc2Cl)cccc1[N+](=O)[O-]	-33	10	-4	11*	18	-33
O=C(Cc1cccc2ccccc12)Nc1ccc(OC(F)F)c(Cl)c1	-43	5	4	7	10	27
Cc1ccc(/C=c2\sc3nc(-c4cccs4)nn3c2=O)o1	-10	-5	8	9.0*	2	13
O=[N+]([O-])c1cc(Cc2ccccc2)cc(C=Nc2ccc(N3CCOCC3)cc2)c1O	100*	nt	-10	0	14	-26
N#Cc1ccc(C(=O)CSc2n[nH]c(=O)n2-c2cccnc2)cc1	nt	-5	nt	nt	nt	nt
COc1ccc(NC(=S)NNC(=O)CCn2cc([N+](=O)[O-])cn2)cc1	nt	9	nt	2	nt	88*
CCCOc1ccc(Cn2c(=O)oc3ccc(C)cc32)cc1OC	-37	nt	nt	8.6*	11	28
CC1Cc2cc(-c3csc(NC(=O)Cc4ccccc4)n3)ccc2N1S(C)(=O)=O (stereo not given)	-8	-30	-5	4	71*	-50
COc1ccc(NS(=O)(=O)c2cc(NC(=O)/C=C/c3ccccc3OC)ccc2N2CCCCC2)cc1	-63	-5	9	11*	7	23
COc1cccc(C(=O)Nc2cccc(C(=O)N3CCOCC3)c2)c1	-55	1	1	0	16	66
CC(C)C(=O)NC(c1ccco1)c1ccc2cccnc2c1O (stereo not given)	-29	0	-21	3	6	-23
SMILES	Yeast growth inh	Mdm2 ligase inh	Yeast life ext	RAM network inh	Measles CPE	Insulin prom inh
Cc1ccc(-n2c3c(cc(C(=O)O)c2=O)C(=O)CC(C)(C)C3)cc1	-29	4	-10	0	55*	8
O=C(COc1ccccc1)NNC1=NS(=O)(=O)c2ccccc21	nt	-12	nt	1	nt	nt
O=C(Nc1ccc(Cl)cc1F)c1ccc(COc2c(F)c(F)c(F)c(F)c2F)o1	11	-16	-13	2	48	nt
CCCCC(=O)Nc1sc2c(c1C(=O)OCC)CCC(C=O)=C2Cl	-17	-5	-1	9.2*	10	nt
Cc1ccc(C(=O)Nc2nc(C)c(C(=O)Nc3ccc4c(c3)CCC4)s2)cc1	-7	-13	-2	6	5	7
Cc1ccc(NC(=O)COC(=O)/C(=C/c2cccs2)c2cccs2)cc1S(=O)(=O)N(C)C	-59	-8	10	8.9*	19	-23
Cc1ccc(N2CC(C(=O)Nc3ccc(C)c(S(=O)(=O)N(C)C)c3)CC2=O)cc1 (stereo not given)	nt	-5	nt	0	nt	12
Cc1nn2cc(-c3ccc(Cl)cc3)cnc2c1Cl	nt	-24	nt	1	nt	38
CCC1(C)Cc2nc3[nH]c(=S)n(-c4ccccc4)c(=O)c3cc2CO1 (stereo not given)	-8	1	7	8.5*	30	26
CC(=O)c1c(C)oc2ccc(N(C(=O)C3CCCCC3)S(=O)(=O)c3cc([N+](=O)[O-])ccc3C)cc12	-31	-6	-2	9.7*	17	nt
Cc1cccc(C(=O)O/N=C/c2c(N3CCOCC3)n(C)c3ccccc23)c1	53*	8	-20	3	32*	nt
O=C(COC(=O)CCSc1ccccc1)NCc1ccccc1Cl	-20	-15	-7	-1	75*	nt
CC1CCc2nc(N)c(C#N)c(-c3cccnc3)c2C1 (stereo not given)	-6	-34	-3	-1	76*	nt
Cc1ccnc(SCc2cc(=O)c(OC(=O)c3ccccc3)co2)n1	nt	-7	nt	-1	nt	-428
CCOC(=O)Cc1csc(NC(=O)CSc2nc(N)c3c(C)c(C)sc3n2)n1	-33	-18	-2	3	7	100*
O=C(Nc1ccc(Cl)cn1)c1ccc(COc2ccccc2Br)o1	nt	20	nt	11*	nt	44
COc1c(O)cc2oc(-c3ccc(O)cc3)cc(=O)c2c1O	nt	-41	nt	nt	nt	nt
COc1ccc(-n2c(SCC(N)=O)nnc2-c2ccc(NS(=O)(=O)c3ccc(C)cc3)cc2)cc1	-14	-2	-5	5	17	-2
O=C(NCCCn1ccnc1)c1ccc(N2CCCCC2)c([N+](=O)[O-])c1	nt	2	nt	1	nt	nt
CC(C)c1ccc(NC(=O)NN2CCOCC2)cc1	nt	-31	nt	2	nt	36
O=C(Nc1ccc(N2C(=O)C3C4C=CC(C4)C3C2=O)cc1Cl)c1cccs1 (stereo not given)	nt	-12	nt	9.8*	nt	nt
C=C(C)CNC(=S)N/N=C/c1c(F)cccc1F	nt	-6	nt	0	nt	nt
O=C(CSc1ncccn1)NN=C1CCCCCC1	-46	1	0	0	2	67*
COc1cc(NC(=O)C2CCCCC2)c(OC)cc1NC(=O)CN1CCCCC1	-94	-6	0	-1	47*	nt
O=C(NCC1CCCO1)C(c1cccs1)N(C(=O)c1ccc(-c2ccccc2)[nH]1)C1CCCC1 (stereo not given)	-16	-11	-5	2	51*	7
CCOC(=O)c1ccc(NC(=S)NCCc2ccc(F)cc2)cc1	nt	-15	nt	4	nt	nt
Cc1ccc2cc(CCNS(=O)(=O)c3ccc(F)cc3)c(=O)[nH]c2c1C	nt	-3	nt	8.5*	nt	nt
CC(=C\C(=O)O)/C(=C/c1ccccc1)C(=O)O	-21	-6	10	-1	25*	24
COc1cc(/C=N/Nc2nc(N3CCCCC3)nc(N3CCCCC3)n2)ccc1OC(=O)c1ccco1	nt	-1	nt	8	nt	-50

Screening results: PubChem, several laboratories
